# Screening data as filed in PubChem BioAssay.
# An excerpt weighted towards active compounds, which were near 2.6% of everything screened.
# KCC2 mod = modulates chloride dependent transport by human KCC2. 190,000 tested, 2.2% active. B-score of Tl+ flux slope (higher = more flux/activation; lower = inhibition) at 10 µM. AID 1456. KCC2 cells, thallium flux FluoZin-2 fluorescence. Q9H2X9;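 active = thallium flux slope and its plate-corrected score both differing from the plate sample mean at a set confidence after two filtering rounds, in either direction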;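 also: slope of fluorescence scaled to starting intensity during 10 to 20 s after thallium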
# Rad51 HR inh = Rad51 (human) homologous recombination inhibition | inhibition, % at 10 µM | Q06609 | hRad51 DNA strand exchange, fluorescence dequenching | 200,000 tested, 0.085% active;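 active = inhibition above 40% at the single screening dose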;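 also: 0% = DMSO control wells and 100% = blanks with heterologous ssDNA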
# Target sequence (Q06609 whole entry, looked up): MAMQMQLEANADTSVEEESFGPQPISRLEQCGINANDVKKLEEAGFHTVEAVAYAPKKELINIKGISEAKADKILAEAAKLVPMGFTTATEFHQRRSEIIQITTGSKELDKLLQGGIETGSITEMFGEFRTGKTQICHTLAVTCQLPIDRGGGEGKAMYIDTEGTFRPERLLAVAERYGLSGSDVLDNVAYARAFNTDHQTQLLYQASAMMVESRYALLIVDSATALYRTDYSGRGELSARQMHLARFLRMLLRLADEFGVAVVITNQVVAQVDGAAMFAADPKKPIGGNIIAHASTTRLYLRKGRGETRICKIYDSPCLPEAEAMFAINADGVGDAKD
#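 Assay system: Human Rad51 nucleoprotein filaments preassembled on unlabelled ssDNA | Reagent: Donor/quencher-labelled 47-bp dsDNA substrate | Doses: One concentration, 10 µM final | Times: 37 °C 15-min filament assembly, 30-min compound preincubation, 15-min exchange | Technique: Fluorescein emission 520 nm, excitation 485 nm | Benchmarks: Plate control and blank wells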
# CHT inh = inhibitors of human choline transporter CHT; Q9GZV3; CHT-expressing cells, membrane potential dye, choline response; active compounds read low; B-score at 10 µM; 310,000 tested, 0.86% active; AID 488975;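 active = B-score over 3 SD under the library average, and starting fluorescence ratio not unusually high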;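 also: choline stimulus applied at its EC90 after an EC20 pre-addition; B-score computed on integrated fluorescence ratio after choline addition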
# CHT PAM = allosteric activators of human choline transporter CHT; Q9GZV3; CHT-expressing cells, membrane potential dye, choline EC20; active compounds read high; LV-AA mutant CHT in HEK293 cells; B-score at 10 µM; 310,000 tested, 0.49% active;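 active = initial fluorescence not abnormally high and integrated response B-score, plate-corrected, over 3 SD above library mean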
# * hit, by the source's call; i = inactive; nt = no result given.
SMILES,KCC2 mod,Rad51 HR inh,CHT inh,CHT PAM
CN(C(=O)COc1cc(=O)n(C)c2ccccc12)c1ccc(Cl)cc1,nt,-9,i,i
CCN1/C(=C/C(C)=C/c2sc3ccccc3[n+]2CC)Sc2ccccc21,-0.038,81*,i,i
CCn1c(=S)[nH]c2scc(-c3cccs3)c2c1=O,60*,-2,nt,nt
Cc1ccc(-n2cccc2/C=C2\C(=N)N3N=C(c4ccco4)SC3=NC2=O)cc1,3.9,-15,i,i
O=C(CCCl)N1CCN(c2nc(-c3ccccc3)cs2)CC1,nt,nt,i,i
N#Cc1cc2[nH]c3ccccc3c2[n+](-c2ccc([N+](=O)[O-])cc2)c1N,0.12,16,i,8.8*
Fc1ccc(N=C2NN=C(c3cc(F)ccc3F)CS2)cc1,1,-1,i,i
Cc1ccc(S(=O)(=O)CCC(=O)c2ccc(O)cc2O)cc1,0.16,4,-5.2*,i
Cc1ccc(C2c3c(C)nn(-c4ccc([N+](=O)[O-])cc4)c3N=C3C(=O)Nc4ccccc4N32)cc1 (stereo not drawn),-0.81,-16,-6.3*,i
COCCNc1cc(C)nc2c(-c3ccccc3OC)c(C)nn12,-1,2,i,i
Cc1oc(-c2ccccc2)nc1CS(=O)CC(=O)O (stereo not drawn),2.9*,-12,i,i
CC(C)NC(=S)NC(=O)c1ccc(Cl)cc1Cl,29*,-9,i,i
O=C(NNc1ncc(C(F)(F)F)cc1Cl)c1c(Cl)cccc1Cl,3.8*,1,i,i
Cn1c(-c2ccc(C(C)(C)C)cc2)n[nH]c1=S,3.9*,6,i,i
O=C(NC1=NCCS1)c1cccc(N2C(=O)c3ccccc3C2=O)c1,0.26,41*,i,i
Cc1cccc(NC(=S)NC(=O)c2ccco2)n1,28*,6,i,i
CCc1ccc(S(=O)(=O)/N=C2\C=C(Nc3ccc(C(=O)O)cc3)C(=O)c3ccccc32)cc1,nt,nt,-7.2*,i
c1ccc(Cc2nnc(-c3ccccc3)o2)cc1,14*,7,i,i
O=S(=O)(Nc1nc2ccccc2nc1Nc1ccc2c(c1)OCCO2)c1cccs1,-2.9,-29,-7.7*,i
Cn1cnc(S(=O)(=O)NCc2ccccc2)c1,0.75,nt,i,i
Cc1c(Cl)cccc1NC(=S)N(CCN(C)C)C(C)c1ccco1 (stereo not drawn),0.35,18,i,i
Cc1ccc(C2c3sc(=O)[nH]c3SC3C(=O)NC(=O)C32)cc1 (stereo not drawn),-6.8*,-1,i,i
COc1ccc(N2CCN(C(c3ccccc3OC)c3nnnn3C3CCCC3)CC2)cc1 (stereo not drawn),-1.9,-2,nt,nt
O=C(Nc1ccc(N2CCCCC2)c(Cl)c1)c1ccc(N2CCOCC2)c([N+](=O)[O-])c1,nt,11,i,i
Nc1ccc(N2CCCCC2)c2nonc12,0.0021,13,-7.6*,i
SMILES,KCC2 mod,Rad51 HR inh,CHT inh,CHT PAM
N#CC1=C(N)NC(SCC(=O)Nc2ccccc2)=C(C#N)C12CCCC2,-1.4,11,i,i
O=C(NCc1ccccc1)C1CCCN(c2ncnc3c2nc2n3CCCCC2)C1 (stereo not drawn),nt,nt,i,i
COc1ccc(N2CCN(C(=O)CCCn3nnnc3CN3CCOCC3)C(C)C2)cc1 (stereo not drawn),nt,nt,i,i
CCNc1nc(NC(C)(C)C)nc(Oc2ccc(=O)n(-c3ccccc3)n2)n1,-0.98,10,i,i
Cc1ccc2nc(N3CCOCC3)c(C=O)c(=O)n2c1,0.0037,nt,i,i
CC1=Nc2ccccc2/C1=C/c1sc(=S)n(-c2cccc(C(=O)O)c2)c1O,-3.9*,i,nt,nt
Nc1ccc(/C=C/C(=O)c2cccs2)cc1,-7.4*,-25,i,i
CC(=O)Nc1ccc(NC(=O)CS(=O)(=O)c2cn(CC(=O)N3CCCC3)c3ccccc23)cc1,nt,nt,i,i
Cc1cccc(C)c1Nc1nnc(SCC(=O)NC2CCS(=O)(=O)C2)s1 (stereo not drawn),-0.43,0,i,i
CCC(=C(c1ccc(OC)cc1)c1ccc(OC)cc1)c1cn(CC(O)CN(CCO)CCO)c2ccccc12 (stereo not drawn),0.29,0,i,i
Cn1c(=O)c2c(nc(NCC3CCCC(CN)C3)n2Cc2ccc(Cl)cc2Cl)n(C)c1=O (stereo not drawn),nt,nt,i,i
Cc1ccc(C(=O)CC(=O)COc2ccc(Cl)cc2)cc1,21*,nt,i,i
CS(=O)(=O)c1ccccc1-c1nnc(NC(=O)c2ccc(S(=O)(=O)N3CCCC3)cc2)o1,nt,nt,i,i
COc1ccc(NC(=O)c2cccc([N+](=O)[O-])c2)cc1,1.2,2,i,i
Cc1cccc(CNC(=O)C2CCC(=O)N(C3CC3)C2)c1 (stereo not drawn),nt,nt,i,i
Cc1ccc2c(COC(=O)c3ccccc3F)cc(=O)oc2c1,nt,nt,i,i
O=C(/C=C/c1ccccc1)C1C(=O)c2ccccc2C1=O,36*,7,i,i
CCOc1ccc(OCC)c(NC(=O)C2CCN(c3ncccn3)CC2)c1,nt,42*,i,i
O=C(CSc1ccccn1)Nc1ccc(Cl)cn1,0.17,nt,i,i
Cc1ccc(-c2csc(NC(=O)C3CC(=O)N(Cc4ccco4)C3)n2)cc1 (stereo not drawn),-4.3,-8,i,i
Cc1cc(C)c(NC(=O)CSc2nnc(-c3ccccn3)n2N)c(Cl)c1,1.6,19,i,i
C=CCn1c(CCNC(=O)c2cccs2)nnc1SCC(=O)c1ccc(Cl)cc1,-0.078,4,i,i
CCOC(=O)C1CCN(CC(=O)Nc2c(C(=O)OC)n(C)c3cccc(C)c23)CC1,0.5,69*,i,i
O=C1OCC2OC(O)C(O)C(O)C2OC(=O)c2cc(O)c(O)c(O)c2-c2c(O)c(O)c3oc(=O)c4c(c(O)c(O)c5oc(=O)c2c3c54)-c2c1cc(O)c(O)c2O (stereo not drawn),1,68*,nt,nt
C=CCn1c(=O)c(C#N)cc2c(=O)n3ccccc3nc21,nt,0,i,7.2*
SMILES,KCC2 mod,Rad51 HR inh,CHT inh,CHT PAM
COc1cc(C(=O)NC(=S)N(CCc2ccccc2)CCc2ccccc2)cc(OC)c1OC,73*,-48,i,i
CC(C)(C)NC(=O)C(=O)NNC(=O)COc1ccc(Br)cc1,20*,-1,i,i
CN(C)S(=O)(=O)c1cccc(NC(=S)Nc2ccc(Cl)cc2Cl)c1,5.5*,4,i,i
Fc1ccccc1/C=N/NC(=S)Nc1ccc(Cl)cc1Cl,15*,nt,i,i
Cc1cccc(NC(=S)NCc2ccc3c(c2)OCO3)c1,-1.3,nt,i,i
Cc1cc(NCCCn2ccnc2)n2nc(C)c(-c3ccc(Cl)cc3)c2n1,1.4,1,-5.1*,i
